# TNAP inh noacc: inhibitors of human TNAP without phosphate acceptor; purified TNAP, CDP-star luminescence, 30 min; inhibition, % at 20 µM; actives 0.26% (n = 200,000); AID 1012;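 active means tissue-nonspecific alkaline phosphatase inhibition above about 50% at 20 µM in the single-dose screen, limit read from the data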
# Target sequence (P05186 whole entry, looked up): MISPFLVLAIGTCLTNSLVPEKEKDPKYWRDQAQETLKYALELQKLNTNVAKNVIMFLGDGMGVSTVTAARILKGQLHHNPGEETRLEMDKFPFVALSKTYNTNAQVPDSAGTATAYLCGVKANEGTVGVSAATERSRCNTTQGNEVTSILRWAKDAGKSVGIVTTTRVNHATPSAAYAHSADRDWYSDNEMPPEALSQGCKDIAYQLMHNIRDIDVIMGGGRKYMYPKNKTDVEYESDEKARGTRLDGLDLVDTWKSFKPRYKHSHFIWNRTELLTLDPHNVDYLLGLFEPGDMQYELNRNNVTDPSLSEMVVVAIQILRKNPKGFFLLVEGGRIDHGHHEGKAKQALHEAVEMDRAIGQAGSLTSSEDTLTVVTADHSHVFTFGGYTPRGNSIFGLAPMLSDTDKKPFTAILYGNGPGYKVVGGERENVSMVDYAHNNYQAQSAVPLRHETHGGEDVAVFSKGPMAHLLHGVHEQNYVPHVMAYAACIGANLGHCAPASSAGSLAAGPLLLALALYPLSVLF
# S1P3 antagonist: blocks the human S1P3 receptor | Q99500 | CHO S1P3 NFAT-BLA reporter, FRET fluorescence, antagonist mode | inhibition, % at 4.98 µM | actives 0.27% (n = 170,000) | AID 485;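 active means inhibition above the plate cutoff, the mean inhibition of test wells on that plate plus 3 SD, cut at about 28% in these data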;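 further: cells challenged with S1P at its EC80 of 0.8 µM; blue over green emission ratio from cleaved BLA substrate after 4 h stimulation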
# TNAP act hi DEA: TNAP (human) activation, high acceptor; P05186; purified TNAP, CDP-star luminescence, 1 M DEA, 30 min; hits give high values; 0 = EDTA background, 1 = DMSO-only activity; activation factor at 20 µM; 200,000 tested, under 10 active;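 active means activation factor at least 2 at 20 µM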
#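 Measured by: Luminescent substrate turnover signal | Test system: Human TNAP | Input: TNAP 1/800 final | Dosing: 20 µM single point | Schedule: 30 min, room temperature | Controls: EDTA wells as negative control, DMSO wells as positive control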
# TNAP inh hi DEA: TNAP (human) inhibition, high acceptor; P05186; purified TNAP, CDP-star luminescence, 1 M DEA; inhibition, % at 20 µM; actives 0.03% (n = 200,000);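 active means over 50% inhibition of tissue-nonspecific alkaline phosphatase at 20 µM in the single-dose screen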
# S1P4 antag: human S1P4 receptor antagonism; O95977; S1P4-expressing cells, antagonist mode, reporter read-out; inhibition, % at 4.98 µM; actives 0.26% (n = 220,000); AID 1510; in the data active means inhibition above about 29%
# S1P4 agonist: human S1P4 receptor agonism. S1P4-expressing cell line, agonist reporter assay. activation, % at 4.98 µM. actives 0.35% (n = 220,000); in the data active means activation above about 11%
# S1P4 agonist cf: human S1P4 agonism, confirmation; activation, % at 4.98 µM; shares compounds with S1P4 agonist; actives 7% (n = 740); S1P4 agonist cell-based reporter assay; in the data active means activation above about 12%
# S1P1 ag: counter-screen for S1P4 agonists: agonists of human S1P1; activation, % at 4.98 µM; shares compounds with S1P4 agonist; actives 4% (n = 740); S1P1 agonist cell-based assay, activation; in the data active means activation above about 21%
# Numbers stand for hits; - = inactive; . = no result shown. Most compounds without a hit are left out; they make up all but 1.1% or so of the library.
SMILES,TNAP inh noacc,S1P3 antagonist,TNAP act hi DEA,TNAP inh hi DEA,S1P4 antag,S1P4 agonist,S1P4 agonist cf,S1P1 ag
COC(=O)N=Nc1c(O)[nH]c2ccc(Br)cc12,.,-,.,.,-,-,.,.
CC1CN(C(=O)COC(=O)c2ccc(NC(=O)CC#N)cc2)CC(C)O1 (configuration not stated),-,-,-,-,-,11,-,-
O=c1oc2c(CN3CCN(CCO)CC3)c(O)ccc2cc1-c1ccccn1,.,-,.,.,-,14,-,-
CN(C)c1ccc(-c2n[nH]c(=S)n2-c2ccccc2)cc1,-,-,-,-,-,-,.,.
O=C(c1ccccc1)N1CCC(c2nc3c(nnn3Cc3ccccc3Cl)c(=O)[nH]2)CC1,-,.,-,-,-,55,-,-
COc1cccc(C2C3=C(CCCC3=O)NC3=C2C(=O)c2ccccc23)c1 (configuration not stated),-,-,-,-,-,13,-,-
Brc1ccc(-c2ccc(/C=N/Nc3nc4ccccc4[nH]3)o2)cc1,-,-,-,-,-,12,-,24
COc1cc(C#N)c(NC(=S)N2CCOCC2)cc1OC,-,-,-,-,-,24,-,-
CCOC(=O)C1CCN(c2cc(C)nc3cc(-c4cccc(F)c4)nn23)CC1,-,-,-,-,-,13,-,-
Cc1ccc(NC(=O)C2CCCN2C(=O)Oc2ccccc2)cc1 (configuration not stated),-,-,-,-,-,14,-,-
N#Cc1cc2cc3ccccc3nc2n2c(=O)c3ccccc3nc12,-,-,-,-,-,-,.,.
COC(=O)c1ccccc1NC(=O)CSc1nc(C)cc(C)n1,-,-,-,-,-,-,.,.
Cc1cc(C)nc(N2N=C(C(F)(F)F)CC2=O)n1,.,-,.,.,-,-,.,.
Cc1nnc(SCC(=O)NCC(=O)Nc2ccc(F)c(F)c2F)n1Cc1ccccc1,-,-,-,-,-,-,.,.
O=C(NCC1CCCO1)/C(=C/c1ccccc1)NC(=O)c1ccccc1 (configuration not stated),-,-,-,-,-,28,-,-
Cc1nn(CC(=O)N2c3ccccc3NC(=O)C2(C)C)c(C)c1[N+](=O)[O-],-,-,-,-,-,-,.,.
CCOc1ccc(S(=O)(=O)n2c(C)nc3ccccc32)cc1,-,-,-,-,-,14,-,-
CN1CCN(CCCNC(=O)c2ccc(/C=C3\Sc4ccccc4N(Cc4ccc(F)cc4)C3=O)cc2)CC1,-,-,-,-,-,23,-,-
CCN(CC(=O)Nc1cc(C)nn1-c1nc(C)cc(C)n1)Cc1ccccc1,-,.,-,-,-,195,-,-
Nc1nc(Nc2ccc(Cl)cc2Cl)nc(C(F)(F)F)n1,-,-,-,-,-,30,27,-
COc1ccccc1C(=O)NC(=S)Nc1ccc(N2CCOCC2)c(Cl)c1,-,-,-,-,-,36,-,81
COC(=O)C(C(=O)OC)c1ccc(-n2cccc2)cc1,-,-,-,-,-,-,.,.
C=CCNC(=S)N/N=C/c1ccc(C)cc1C,-,-,-,-,-,48,-,-
COc1cccc(CC2(CO)CCCN(CC3=Cc4cc(Cl)ccc4OC3)C2)c1 (configuration not stated),-,-,-,-,-,-,.,.
O=C(Cn1ncc2c1-c1ccccc1OC2)N1CCN(Cc2ccccc2)CC1,.,-,.,.,-,-,.,.
CCN(CC)S(=O)(=O)c1ccc(O)c(C(=O)OCC(=O)Nc2ccc(OC(F)(F)F)cc2)c1,-,-,-,-,-,-,.,.
CN1CCN(C(=O)C(N)Cc2ccccc2)CC1 (configuration not stated),-,-,-,-,-,18,-,-

# Screening data: PubChem BioAssay, several laboratories
